Consider nine compounds from ChEMBL document CHEMBL1933001, “LDV peptidomimetics equipped with biotinylated spacer-arms: synthesis and biological evaluation on CCRF-CEM cell line” (Bioorg Med Chem Lett, 2012).

Calls of active or inactive are those of the source. The rule behind the calls is not given here. A value given as a limit tells only on which side of the number the result lay.

By IC50 is commonly meant the point on the concentration scale where inhibition reaches its midpoint.

Series [1] concerns the target T1, Integrin alpha-4/beta-1 (Homo sapiens, UniProt P05556+P13612). Description: Inhibition of alpha4beta1 integrin expressed in human CCRF-CEM cells assessed as cell adhesion to fibronectin after 1 hr by fluorimetry analysis. It counts as cell-based. In outline: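 Calcein-prelabelled CCRF-CEM cells (α4β1-expressing T lymphoblast-like line) were added to plates coated with fibronectin (10 µg/mL). Incubation was 1 h at 37 °C with or without increasing compound doses (1–500 µM). Adherent cells were quantified by fluorescence, and IC50 was derived from the inhibition of adhesion.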

A further series deals with CCRF-CEM. Description: Cytotoxicity against human CCRF-CEM cells at 200 uM after 24 hrs by propidium iodide-based flow cytometry. It counts as cell-based. In outline: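 CCRF-CEM cells were incubated for 24 h with increasing amounts of compound, up to 200 µM final, then stained with propidium iodide to detect dead cells by fluorescence.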
(In general: A flow cytometer gives signals particle by particle.)

Series [2] deals with T1, Integrin alpha-4/beta-1. Description: Induction of adhesion of alpha4beta1 integrin expressing calcein-labelled human CCRF-CEM cells to neutravidin-coated plates at 0.1 to 10 uM pre-incubated for 2 hrs measured after 1 hr by fluorimetry. It counts as cell-based. In outline: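 Neutravidin-coated plates were pre-treated with biotin-conjugated compound, then calcein-labelled CCRF-CEM cells were added. Adherent cells were quantified by calcein fluorescence. Untreated plates served as control.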

In series [3] the target is T1, Integrin alpha-4/beta-1. Description: Binding affinity to alpha4beta1 integrin expressed human CCRF-CEM cells at 100 uM after 24 hrs by alexa-conjugated streptavidin-based microscopy. It counts as cell-based. In outline:
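Fibronectin-coated plates (10 µg/mL). Adherent CCRF-CEM cells were exposed to biotin-conjugated molecules at 100 µM for 24 h and washed extensively. Alexa 568-conjugated streptavidin was then added, and extracellular fluorescence on the cell surface was imaged. Controls were not pre-treated and received only fluorescent streptavidin.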

The target in series [4] is T1, Integrin alpha-4/beta-1. Description: Detachment of pre-adhered alpha4beta1 integrin expressed in calcein-labelled human CCRF-CEM cells from fibronectin at 1 to 500 uM after 24 to 48 hrs by MTT assay. It counts as cell-based.
Another series deals with HUVEC. Description: Inhibition of fibronectin adhesion into HUVEC after 1 hr by fluorimetry analysis. It counts as functional, cell-based. Particulars: Homo sapiens.

T1 sequence (P05556 whole entry): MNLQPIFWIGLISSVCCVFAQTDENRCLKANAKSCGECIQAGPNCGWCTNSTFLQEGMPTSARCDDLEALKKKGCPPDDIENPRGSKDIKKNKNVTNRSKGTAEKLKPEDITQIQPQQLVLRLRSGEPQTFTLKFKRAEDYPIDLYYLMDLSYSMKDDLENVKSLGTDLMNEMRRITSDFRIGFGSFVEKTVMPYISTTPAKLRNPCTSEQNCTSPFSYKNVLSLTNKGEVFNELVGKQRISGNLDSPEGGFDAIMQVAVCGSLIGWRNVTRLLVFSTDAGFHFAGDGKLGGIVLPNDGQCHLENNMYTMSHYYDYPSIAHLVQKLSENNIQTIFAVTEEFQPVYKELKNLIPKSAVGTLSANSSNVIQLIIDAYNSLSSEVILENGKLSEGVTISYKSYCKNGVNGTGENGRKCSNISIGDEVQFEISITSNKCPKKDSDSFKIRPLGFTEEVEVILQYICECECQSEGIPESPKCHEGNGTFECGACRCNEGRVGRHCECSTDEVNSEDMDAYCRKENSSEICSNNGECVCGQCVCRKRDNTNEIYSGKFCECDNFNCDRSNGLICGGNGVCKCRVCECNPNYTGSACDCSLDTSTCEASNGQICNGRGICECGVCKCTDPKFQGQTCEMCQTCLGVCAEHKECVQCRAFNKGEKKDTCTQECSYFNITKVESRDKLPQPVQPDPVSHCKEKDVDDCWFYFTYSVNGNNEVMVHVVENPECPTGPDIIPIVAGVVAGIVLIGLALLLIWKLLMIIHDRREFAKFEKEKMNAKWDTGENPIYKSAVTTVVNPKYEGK
T1 sequence (P13612 whole entry): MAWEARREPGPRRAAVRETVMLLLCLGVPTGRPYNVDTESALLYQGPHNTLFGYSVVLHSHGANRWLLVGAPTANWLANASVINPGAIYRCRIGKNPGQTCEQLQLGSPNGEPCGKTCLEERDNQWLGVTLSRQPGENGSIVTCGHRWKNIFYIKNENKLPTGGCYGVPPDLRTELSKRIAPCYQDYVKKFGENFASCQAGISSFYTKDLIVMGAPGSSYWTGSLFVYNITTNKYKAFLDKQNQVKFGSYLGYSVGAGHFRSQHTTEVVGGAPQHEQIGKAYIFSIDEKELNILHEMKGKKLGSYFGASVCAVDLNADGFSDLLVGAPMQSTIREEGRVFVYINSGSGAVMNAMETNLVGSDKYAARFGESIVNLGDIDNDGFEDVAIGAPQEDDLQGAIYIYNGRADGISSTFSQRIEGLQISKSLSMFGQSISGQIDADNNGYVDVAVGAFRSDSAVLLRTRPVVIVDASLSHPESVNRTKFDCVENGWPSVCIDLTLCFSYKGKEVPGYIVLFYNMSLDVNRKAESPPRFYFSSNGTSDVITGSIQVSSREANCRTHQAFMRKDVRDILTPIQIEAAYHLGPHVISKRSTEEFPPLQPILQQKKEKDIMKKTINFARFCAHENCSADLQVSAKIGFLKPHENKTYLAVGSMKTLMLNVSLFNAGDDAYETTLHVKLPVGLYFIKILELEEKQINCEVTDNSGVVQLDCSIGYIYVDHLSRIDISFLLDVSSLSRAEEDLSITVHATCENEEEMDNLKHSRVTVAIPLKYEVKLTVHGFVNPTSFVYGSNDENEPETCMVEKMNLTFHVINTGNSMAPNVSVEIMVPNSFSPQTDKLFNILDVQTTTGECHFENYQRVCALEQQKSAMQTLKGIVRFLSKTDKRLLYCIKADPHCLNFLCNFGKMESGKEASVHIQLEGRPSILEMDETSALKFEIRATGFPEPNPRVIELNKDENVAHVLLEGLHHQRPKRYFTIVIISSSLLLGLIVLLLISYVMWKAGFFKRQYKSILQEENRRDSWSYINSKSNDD

Take `Cc1cccc(C)c1NC(=O)Nc1ccc(CC(=O)NCCCCCCCCCCCCNC(=O)CCCC[C@@H]2SC[C@@H]3NC(=O)N[C@@H]32)cc1`: at Integrin alpha-4/beta-1 [1], the IC50 was found to be 97.7 µM. Further, the Activity entry in the series with CCRF-CEM was “Non-toxic”. In addition, the result at Integrin alpha-4/beta-1 [2] and on Integrin alpha-4/beta-1 [3] was inactive.
`Cc1cccc(C)c1NC(=O)Nc1ccc(CC(=O)Nc2ccc(OCC(=O)O)c(CCC(=O)NCCCCCCCCCCCCN)c2)cc1`: on Integrin alpha-4/beta-1 [1], the IC50 was 123 µM. Besides, the outcome on Integrin alpha-4/beta-1 [4] was Active.
The corresponding values for `Cc1cccc(C)c1NC(=O)Nc1ccc(CC(=O)Nc2ccc(OCC(=O)O)c(CCC(=O)NCCOCCOCCOCCOCCOCCN)c2)cc1` are 170 µM and “inactive”.
For the compound `Cc1cccc(C)c1NC(=O)Nc1ccc(CC(=O)Nc2ccc(OCC(=O)O)c(CCC(=O)NCCCCCCCCCCCCNC(=O)CCCC[C@@H]3SC[C@@H]4NC(=O)N[C@@H]43)c2)cc1`, the IC50 at Integrin alpha-4/beta-1 [1] amounted to 14.1 µM. The Activity result in the series with CCRF-CEM was “Non-toxic”. The result on Integrin alpha-4/beta-1 [2] and at Integrin alpha-4/beta-1 [3] was Active.
In the case of `Cc1cccc(C)c1NC(=O)Nc1ccc(CC(=O)N[C@@H](CC(C)C)C(=O)N[C@@H](CC(=O)O)C(=O)N[C@H](C(=O)NCCCCCCCCCCCCN)C(C)C)cc1`, the IC50 at Integrin alpha-4/beta-1 [1] was 2.6 µM. For the same compound, the inhibition entry in the series on HUVEC was “inactive”.
`Cc1cccc(C)c1NC(=O)Nc1ccc(CC(=O)O)cc1`: the IC50 at Integrin alpha-4/beta-1 [1] was greater than 1000 µM.
For `Cc1cccc(C)c1NC(=O)Nc1ccc(CC(=O)N[C@@H](CC(C)C)C(=O)N[C@@H](CC(=O)O)C(=O)N[C@H](C(=O)NCCc2ccccc2)C(C)C)cc1`, at Integrin alpha-4/beta-1 [1], the IC50 was determined as 36.3 µM. Further, in the series on HUVEC, the inhibition entry is “inactive”.
With `Cc1cccc(C)c1NC(=O)Nc1ccc(CC(=O)Nc2ccc(OCC(=O)OC(C)(C)C)c(CCC(=O)O)c2)cc1`, the concentration for half-maximal inhibition (IC50) at Integrin alpha-4/beta-1 [1] turned out to be 68.4 µM.
Same read-out and setting: the result for `Cc1cccc(C)c1NC(=O)Nc1ccc(CC(=O)NCCCCCCCCCCCCN)cc1` reads 151 µM.
